The values below come from ChEMBL document CHEMBL1148770, “Conformation-activity relationship of neuropeptide S and some structural mutants: helicity affects their interaction with the receptor” (J Med Chem, 2007).

Type in all cases: functional, cell-based
Experiment [1] addresses T1, Neuropeptide S receptor (Mus musculus, UniProt Q8BZP8).
T1 sequence (Q8BZP8 whole entry): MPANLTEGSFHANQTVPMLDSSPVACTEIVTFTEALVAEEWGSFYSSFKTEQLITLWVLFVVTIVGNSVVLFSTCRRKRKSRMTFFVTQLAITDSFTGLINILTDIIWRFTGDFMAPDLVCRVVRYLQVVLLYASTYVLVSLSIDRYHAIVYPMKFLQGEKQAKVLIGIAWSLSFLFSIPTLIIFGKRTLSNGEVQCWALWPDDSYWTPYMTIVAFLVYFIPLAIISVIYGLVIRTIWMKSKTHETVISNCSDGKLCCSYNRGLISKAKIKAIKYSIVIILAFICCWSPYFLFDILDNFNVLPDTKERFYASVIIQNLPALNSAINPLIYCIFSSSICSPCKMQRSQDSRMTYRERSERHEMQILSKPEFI
The experiment can be described thus: Agonist activity at mouse recombinant NPSR expressed in HEK293 cells assessed as calcium mobilization. A digest of the protocol: (§1)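 HEK293 cells stably expressing mouse NPSR, grown in DMEM/10% FBS/2 mM glutamine/hygromycin at 37 °C, 5% CO2. Seeded 50,000 cells/well on poly-D-lysine; next day loaded 30 min at 37 °C with 3 µM Fluo-4 AM, 2.5 mM probenecid, 0.01% pluronic acid. Read in HBSS/20 mM HEPES/probenecid/Brilliant Black at ≈22 °C on FlexStation; peak fluorescence change as % baseline; logistic fit; ≥4 experiments in duplicate.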
In general terms: Calcium assays in cells follow changes in intracellular calcium, usually with a dye or a luminescent sensor.

The target in experiment [2] is T2, Neuropeptide S receptor (Mus musculus) (UniProt Q8BZP8).
T2 sequence (whole entry): T1 sequence (Q8BZP8 whole entry)
The experiment can be described thus: Agonist activity at mouse recombinant NPSR expressed in HEK293 cells assessed as calcium mobilization relative to baseline. In a few lines: as §1

Experiment [3] deals with T1, Neuropeptide S receptor. The experiment can be described thus: Antagonist activity at mouse NPSR expressed in HEK293 cells assessed as inhibition of 10 nM hNPS-induced calcium mobilization. A digest of the protocol:
(§2)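 Mouse NPSR stably expressed in HEK293 cells, grown with hygromycin, then plated at 50 000 cells/well. Next day, cells were loaded for 30 min at 37 °C with 3 µM Fluo-4 AM, 2.5 mM probenecid and 0.01% pluronic acid. The assay buffer was HBSS with 20 mM HEPES, probenecid and 500 µM Brilliant Black. Fluorescence was read at about 22 °C. pIC50 came from a logistic fit of peak fluorescence (% of baseline). At least four experiments, each in duplicate.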

Experiment [4] addresses T1, Neuropeptide S receptor. The experiment can be described thus: Antagonist activity at mouse NPSR expressed in HEK293 cells assessed as inhibition of 100 nM hNPS-induced calcium mobilization. In a few lines: as §2

Square brackets hold non-standard residues; d marks the D form. Peptide text beside a SMILES is read from it. Aib = CC(C)(N)C(=O)O

As a reminder, the EC50 is the midpoint of the concentration-response curve. Broadly, the Emax is the size of the effect at its maximum, as opposed to the concentration needed. Usually IC50 stands for the concentration that gives 50% inhibition. For `CSCC[C@H](NC(=O)CNC(=O)[C@@H](NC(=O)CNC(=O)[C@@H](NC(=O)C(C)(C)NC(=O)[C@H](CC(N)=O)NC(=O)[C@H](CCCNC(=N)N)NC(=O)[C@H](Cc1ccccc1)NC(=O)[C@@H](N)CO)C(C)C)[C@@H](C)O)C(=O)N[C@@H](CCCCN)C(=O)N[C@@H](CCCCN)C(=O)N[C@H](C(=O)N[C@@H](CO)C(=O)N[C@@H](Cc1ccccc1)C(=O)N[C@@H](CCC(N)=O)C(=O)N[C@@H](CCCNC(=N)N)C(=O)N[C@@H](C)C(=O)N[C@@H](CCCCN)C(=O)N[C@@H](CO)C(=O)O)[C@@H](C)O` (H-SFRN[Aib]VGTGMKKTSFQRAKS-OH), on Neuropeptide S receptor [1], the EC50 is 191 nM. Further, the Emax in experiment [2] came out at 65%. Besides, the IC50 is 537 nM at Neuropeptide S receptor [3] and 1620 nM at Neuropeptide S receptor [4].

Turning to `CSCC[C@H](NC(=O)CNC(=O)[C@@H](NC(=O)CNC(=O)[C@@H](NC(=O)CNC(=O)[C@H](CC(N)=O)NC(=O)[C@H](CCCNC(=N)N)NC(=O)[C@H](Cc1ccccc1)NC(=O)[C@@H](N)CO)C(C)C)[C@@H](C)O)C(=O)N[C@@H](CCCCN)C(=O)N[C@@H](CCCCN)C(=O)N[C@H](C(=O)N[C@@H](CO)C(=O)N[C@@H](Cc1ccccc1)C(=O)N[C@@H](CCC(N)=O)C(=O)N[C@@H](CCCNC(=N)N)C(=O)N[C@@H](C)C(=O)N[C@@H](CCCCN)C(=O)N[C@@H](CO)C(=O)O)[C@@H](C)O` [NEUROPEPTIDE S] (H-SFRNGVGTGMKKTSFQRAKS-OH), the EC50 on Neuropeptide S receptor [1] is 9.12 nM. Besides, the Emax in experiment [2] was 175%.
